Assay [1] addresses T1, 5-hydroxytryptamine receptor 1A (Homo sapiens, UniProt P08908).
T1 sequence (P08908 whole entry): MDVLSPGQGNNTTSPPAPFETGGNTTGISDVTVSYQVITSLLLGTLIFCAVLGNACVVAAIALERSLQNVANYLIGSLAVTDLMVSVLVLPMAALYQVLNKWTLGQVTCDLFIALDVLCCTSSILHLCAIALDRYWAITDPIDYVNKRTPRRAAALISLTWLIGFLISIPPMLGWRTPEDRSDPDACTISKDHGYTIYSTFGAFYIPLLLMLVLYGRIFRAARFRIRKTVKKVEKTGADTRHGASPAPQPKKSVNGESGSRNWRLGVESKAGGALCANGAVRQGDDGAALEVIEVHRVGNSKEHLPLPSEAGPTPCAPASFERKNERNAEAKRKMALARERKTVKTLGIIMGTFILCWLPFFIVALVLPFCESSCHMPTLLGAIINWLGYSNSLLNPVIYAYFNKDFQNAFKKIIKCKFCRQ
Briefly: Displacement of [3H]-8-OH-DPAT from human 5-HT1A expressed in CHO-K1 cells after 120 mins by scintillation spectrometry. Type of assay: cell-based. The essentials:
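Competitive radioligand binding on membranes from transfected cells expressing human 5-HT1A receptor, with [3H]-8-OH-DPAT as the radioligand. Affinity is given as Ki, the mean of two to four experiments, each run in triplicate.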
On the technique in general: Loss of bound radioactivity is the signal in a displacement assay; it reports binding, not function.

In assay [2] the target is T2, 5-hydroxytryptamine receptor 7 (Homo sapiens, UniProt P34969). Briefly: Displacement of [3H]LSD from human 5-HT7 expressed in HEK-293 cells after 120 mins by scintillation spectrometry. The format is cell-based, HEK293. A digest of the protocol:
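Competition binding on membranes of CHO-K1 or HEK-293 cells transfected with human 5-HT7 receptor, radioligand [3H]LSD; 5-CT as reference. Two to four experiments, each in triplicate; Ki reported as mean.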

The target of assay [3] is T3, Corticotropin-releasing factor receptor 1 (Homo sapiens) (UniProt P34998).
T3 sequence (whole entry): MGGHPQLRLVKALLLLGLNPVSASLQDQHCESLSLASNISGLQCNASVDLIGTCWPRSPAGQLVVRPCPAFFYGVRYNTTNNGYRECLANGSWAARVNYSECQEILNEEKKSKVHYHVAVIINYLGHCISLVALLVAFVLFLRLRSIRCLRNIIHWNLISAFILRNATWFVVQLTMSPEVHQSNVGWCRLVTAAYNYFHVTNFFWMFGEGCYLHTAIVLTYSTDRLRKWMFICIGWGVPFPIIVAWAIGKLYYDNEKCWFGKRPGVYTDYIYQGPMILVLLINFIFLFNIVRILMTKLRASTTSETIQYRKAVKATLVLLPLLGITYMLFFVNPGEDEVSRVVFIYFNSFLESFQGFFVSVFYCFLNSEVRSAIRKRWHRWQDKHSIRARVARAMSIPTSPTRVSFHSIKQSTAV
Kind of assay: Displacement of [125I]sauvagine from CRF1 (unknown origin) at 1 uM after 120 mins. The essentials:
(§1)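 Single test concentration of 1 μM; percent displacement of the respective radioligand binding at each target.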

The subject of assay [4] is Mus musculus. Briefly: Antidepressant activity in C57BL/6J mouse assessed as decrease in the immobility at 1 mg/kg, ip administered as single dose measured for last 4 mins of test by tail suspension method relative to vehicle-treated control. The format is functional, organism-based. Further details: dose 1 mg/kg.
Assay [5] addresses 5-hydroxytryptamine receptor 2A (Homo sapiens) (UniProt P28223). Kind of assay: Displacement of [3H]ketanserin from 5-HT2A (unknown origin) at 1 uM after 60 mins. The essentials: as §1
For assay [6], the target named is Melatonin receptor (Homo sapiens) (UniProt P48039+P49286). Kind of assay: Displacement of [125I]-2-iodomelatonin from MT1 (unknown origin) at 1 uM after 60 mins. The format is protein assay. The essentials:
as §1

Assay [7] relates to Mus musculus. Kind of assay: Inhibition of 8-OH-DPAT-induced hypothermia in C57BL/6J mouse assessed as reduction in core body temperature at 1 mg/kg, ip administered 30 mins prior challenge as single dose. Further details: dose 1 mg/kg. The format is functional, organism-based. The essentials: (§2)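 C57BL/6J mice (male and female, 8−12 weeks), single ip doses in 0.9% saline vehicle, start 9:00 h. Rectal probe core temperature taken at baseline just before injection, at 15 and 30 min, then every 30 min to 2 h. For antagonism, test drug given 30 min before 8-OH-DPAT (0.3 mg/kg ip).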

Assay [8] concerns Mus musculus. Briefly: Antidepressant activity in C57BL/6J mouse assessed as decrease in the immobility at 10 mg/kg, ip administered as single dose measured for last 4 mins of test by tail suspension method relative to vehicle-treated control. Type of assay: functional, organism-based. Further details: dose 10 mg/kg.
In assay [9] the target is T2, 5-hydroxytryptamine receptor 7. Briefly: Antagonist activity at human 5-HT7 expressed in HEK-293 cells assessed as inhibition in serotonin-induced increase in cAMP level after 45 mins by HTRF assay. The format is functional, cell-based, HEK293. The essentials:
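From the concentration–response curve, maximal inhibition (Imax) and IC50 were read, and the dissociation constant KB was calculated.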

Assay [10] deals with Mus musculus. Kind of assay: Effect on core body temperature in C57BL/6J mouse at 0.3 to 1 mg/kg, ip administered as single dose. Type of assay: functional, organism-based. The essentials:
as §2

The target of assay [11] is Sodium-dependent serotonin transporter (Homo sapiens) (UniProt P31645). Kind of assay: Displacement of [3H]imipramine from 5-HT transporter (unknown origin) at 1 uM after 60 mins. A digest of the protocol: as §1
Assay [12] concerns the target T2, 5-hydroxytryptamine receptor 7. Briefly: Agonist activity at human 5-HT7 expressed in HEK-293 cells assessed as increase in cAMP level after 45 mins by HTRF assay. The format is functional, cell-based, HEK293. A general note: Cyclic AMP is a second messenger, typically raised through Gs and lowered through Gi signalling.
Assay [13] concerns Mus musculus. Briefly: Antidepressant activity in C57BL/6J mouse assessed as decrease in the immobility at 1 mg/kg, ip administered as single dose measured for last 4 mins of test by forced swim test relative to vehicle-treated control. The format is functional, organism-based. Further details: dose 1 mg/kg. A digest of the protocol:
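Male and female C57BL/6J mice, 8−12 weeks, group housed; single ip injection, 0.9% saline vehicle; start 9:00 h. Mouse placed 6 min in clear cylinder (16 cm diameter, 25 cm high) holding 10 cm of 25 °C water, replaced between animals; trained observer scored immobility (no movement beyond keeping head above surface) over last 4 min. N = 7−9/group; Student's two-tailed unpaired t test.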

By Ki is commonly meant a dissociation constant, usually derived from enzyme kinetics or from competition with a known ligand. The inhibition is the drop in the measured response relative to a control, in per cent. Broadly, the IC50 is the concentration needed to halve the response being measured. For orientation: EC50 means the concentration that produces a half-maximal response.

Active and inactive are the calls of the source. The calls are words filed in the database; no cut-off is given here.

T2 sequence (P34969 whole entry): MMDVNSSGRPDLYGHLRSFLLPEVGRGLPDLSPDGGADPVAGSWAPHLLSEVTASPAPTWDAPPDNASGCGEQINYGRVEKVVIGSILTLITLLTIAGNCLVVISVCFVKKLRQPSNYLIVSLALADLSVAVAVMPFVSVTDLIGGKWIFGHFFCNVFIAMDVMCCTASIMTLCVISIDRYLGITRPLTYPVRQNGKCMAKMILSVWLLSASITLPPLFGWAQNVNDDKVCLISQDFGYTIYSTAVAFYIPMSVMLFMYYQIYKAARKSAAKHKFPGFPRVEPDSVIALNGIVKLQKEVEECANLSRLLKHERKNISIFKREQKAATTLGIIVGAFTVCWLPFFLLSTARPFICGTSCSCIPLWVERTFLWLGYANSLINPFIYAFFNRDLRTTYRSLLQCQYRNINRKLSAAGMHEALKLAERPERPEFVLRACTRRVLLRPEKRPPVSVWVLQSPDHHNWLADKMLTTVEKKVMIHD
Sequence of Sodium-dependent serotonin transporter (Homo sapiens) (P31645 whole entry, looked up): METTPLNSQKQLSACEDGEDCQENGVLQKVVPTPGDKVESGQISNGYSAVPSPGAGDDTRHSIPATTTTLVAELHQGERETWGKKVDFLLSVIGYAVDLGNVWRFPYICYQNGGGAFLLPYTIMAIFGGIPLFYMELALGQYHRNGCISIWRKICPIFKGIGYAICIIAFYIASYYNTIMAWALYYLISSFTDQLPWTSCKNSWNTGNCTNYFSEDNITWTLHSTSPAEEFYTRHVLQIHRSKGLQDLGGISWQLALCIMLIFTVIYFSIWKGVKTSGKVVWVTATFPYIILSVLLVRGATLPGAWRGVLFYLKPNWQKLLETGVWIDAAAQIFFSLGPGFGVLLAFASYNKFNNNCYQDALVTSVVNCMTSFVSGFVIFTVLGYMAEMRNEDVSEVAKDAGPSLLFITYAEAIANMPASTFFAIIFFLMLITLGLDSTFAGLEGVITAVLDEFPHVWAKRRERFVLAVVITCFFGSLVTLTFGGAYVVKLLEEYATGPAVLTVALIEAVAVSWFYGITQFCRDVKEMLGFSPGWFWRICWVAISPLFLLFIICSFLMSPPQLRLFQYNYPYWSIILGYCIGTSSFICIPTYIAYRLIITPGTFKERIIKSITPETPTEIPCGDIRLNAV
Sequence of 5-hydroxytryptamine receptor 2A (Homo sapiens) (P28223 whole entry): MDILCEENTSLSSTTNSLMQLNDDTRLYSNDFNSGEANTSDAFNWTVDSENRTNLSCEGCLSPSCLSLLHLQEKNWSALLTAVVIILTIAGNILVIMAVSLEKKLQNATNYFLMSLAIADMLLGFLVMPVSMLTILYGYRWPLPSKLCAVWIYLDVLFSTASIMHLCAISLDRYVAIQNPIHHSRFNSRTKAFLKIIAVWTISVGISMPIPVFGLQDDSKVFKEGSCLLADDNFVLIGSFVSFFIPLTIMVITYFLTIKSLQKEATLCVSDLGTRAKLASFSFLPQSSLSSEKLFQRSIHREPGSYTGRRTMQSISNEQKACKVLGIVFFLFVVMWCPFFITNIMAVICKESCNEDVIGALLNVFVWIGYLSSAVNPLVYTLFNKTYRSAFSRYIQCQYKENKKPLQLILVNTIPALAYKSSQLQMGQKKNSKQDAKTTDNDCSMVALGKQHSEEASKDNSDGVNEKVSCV

Take `O=C1Cc2ccccc2N1CCCCCN1CCc2ccccc2C1`: the values for the inhibitory constant (Ki) in [1] and in assay [2] were 523 nM and 28 nM, respectively.

On to `O=C1Cc2ccccc2N1CCCCCCN1CCc2ccccc2C1`, for which the inhibition constant (Ki) in assay [1] was determined as 576 nM; in assay [2], 24 nM.

On to `O=C1Cc2ccccc2N1CC/C=C/CCN1CCc2ccccc2C1`, for which the inhibition in [3] was -10%; in assay [5] it was 15%; in assay [6], -4%; in assay [11], 14%. Also, the outcome in the assay with Mus musculus [4] and with Mus musculus [13] was Active. In the assay on Mus musculus [7], the inhibition result is “Active”. Moreover, the outcome in the assay on Mus musculus [8] and in the assay on Mus musculus [10] was inactive. For the same molecule, the inhibition constant (Ki) is more than 1000 nM in [1] and 0.7 nM in [2]. Further, the half-maximal inhibitory concentration (IC50) in [9] came out at 2200 nM. In addition, the EC50 in [12] worked out at 230 nM.

As for `O=C1Cc2ccccc2N1CCCCCN1CC[C@H]2CCCC[C@@H]2C1` (racemic), the Ki turned out to be 491 nM in [1] and 41 nM in [2].

`O=C1Cc2ccccc2N1CCCCCCCN1CC[C@H]2CCCC[C@@H]2C1` (racemic): the inhibition constant (Ki) was more than 1000 nM in assay [1] and 62 nM in assay [2].

As for `O=C1Cc2ccccc2N1CCCCCCCN1CCc2ccccc2C1`, the figures for the Ki in [1] and in assay [2] were more than 1000 nM and 36 nM, respectively.

For `O=C1Cc2ccccc2N1CC/C=C/CCN1CC[C@H]2CCCC[C@@H]2C1` (racemic), the inhibition constant Ki in [1] was more than 1000 nM; in assay [2], 2.7 nM. In addition, the IC50 in [9] came out at 2300 nM. For the same molecule, the EC50 in assay [12] came to 60 nM.

For `CN1C[C@@H](NS(=O)(=O)N(C)C)C[C@@H]2c3cccc4c3c(cn4C)C[C@H]21` [MESULERGINE], in assay [9], the half-maximal inhibitory concentration (IC50) was found to be 290 nM.

Regarding `O=C1Cc2ccccc2N1CCCCN1CC[C@H]2CCCC[C@@H]2C1` (racemic), the values for the inhibition constant (Ki) in assay [1] and in [2] were 470 nM and 29 nM, respectively.

The values above are taken from ChEMBL document CHEMBL3351619 (J Med Chem, 2014).
